A selection: hits, their analogues and other compounds. The true share with any hit is near 1.6%.
dFosB act-1 – activators of delta FosB homodimer, primary screen, biochemical, fluorescence polarization, TAMRA-CDK5 oligo, single point; Protein FosB (Mus musculus), P13346; purified delta FosB; percent of positive-control signal above neutral wells; activation, % at 25 µM; 340,000 tested, 0.99% active;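 active means mean activation above about 17%, with every replicate also reaching it, limit read from the data, passing the limit was not always enough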
Target sequence (P13346 whole entry, looked up): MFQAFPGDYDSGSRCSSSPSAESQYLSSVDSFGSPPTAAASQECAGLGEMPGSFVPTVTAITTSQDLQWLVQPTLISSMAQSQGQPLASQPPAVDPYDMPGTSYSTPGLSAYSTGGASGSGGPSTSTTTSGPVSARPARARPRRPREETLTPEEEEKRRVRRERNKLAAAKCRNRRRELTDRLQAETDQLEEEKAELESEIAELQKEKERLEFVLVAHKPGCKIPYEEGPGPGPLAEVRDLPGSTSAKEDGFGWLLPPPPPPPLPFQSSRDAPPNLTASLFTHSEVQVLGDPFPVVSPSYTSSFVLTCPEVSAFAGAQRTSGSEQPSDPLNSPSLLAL
PvdQ inh – P. aeruginosa PvdQ acylase inhibitors, primary screen, biochemical, fluorescence, plate reader and imaging, single point; inhibition, % at 10 µM; PvdQ acylase [Pseudomonas aeruginosa LESB58]; purified PvdQ acylase; 340,000 tested, 0.063% active; in the data active means inhibition above about 30%, passing the limit was not always enough;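 further: 0% = vehicle neutral wells and 100% = reference inhibitor wells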
S100A4 MyoIIA – inhibitors of S100A4-myosin IIA peptide binding, primary screen, biochemical, fluorescence polarization, TAMRA-MyoIIA peptide; Protein S100-A4 (Homo sapiens), P26447; inhibition, % at 10.7 µM; 360,000 tested, 0.14% active; AID 652163, 2013;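 active means mean inhibition of at least 70% across replicates, with every replicate also reaching that level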
Target sequence (P26447 whole entry, looked up): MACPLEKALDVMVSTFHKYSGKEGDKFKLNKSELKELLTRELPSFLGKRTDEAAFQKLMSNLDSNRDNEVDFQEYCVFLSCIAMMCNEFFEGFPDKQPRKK
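Assay system: human S100A4 monomer with TAMRA-labelled myosin IIA peptide / Buffer or medium: Calcium-containing HEPES buffer, pH 7.2 / Reagent: TAMRA-labelled myosin IIA heavy-chain peptide probe, 5 nM / Compound: one dose per compound / Timing: polarization read 5 min after assay mix addition, stable 5–60 min / Benchmarks: neutral control DMSO, positive control TFP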
SR-BI DiI inh – inhibitors of SR-BI mediated HDL lipid uptake, primary screen, ldlA[mSR-BI] cells, fluorescence, single point. Scavenger receptor class B member 1 (Mus musculus), Q61009. ldlA[mSR-BI] CHO cells, DiI-HDL uptake fluorescence, 3 h. inhibition, % at 12.5 µM. 320,000 tested, 0.96% active;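 active means mean replicate inhibition of at least 70% and a set share of replicates each scoring 70 or more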;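 further: 0% = median of neutral control wells and 100% = median of positive control wells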
RAD54 branch – inhibitors of human RAD54 branch migration, primary screen, biochemical, fluorescence, single point. DNA repair and recombination protein RAD54-like (Homo sapiens), Q92698. RAD54 Holliday junction branch migration, FAM/BHQ fluorescence. inhibition, % at 10.4 µM. 360,000 tested, 0.14% active;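 active means mean normalized replicate activity at least 40 and at least half of replicates scoring 40 or more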;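 further: 0% = median of neutral control wells and 100% = median of positive control wells; inhibitors cause a drop in the FAM fluorescence signal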
SR-BI uptake up – activators of SR-BI mediated DiI-HDL uptake, primary screen, ldlA[mSR-BI] CHO cells, DiI fluorescence. 3 h; 100 = double the neutral-control signal. 320,000 tested, 0.096% active. AID 504775, 2011. activation, % at 12.5 µM;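 active means mean replicate activation of at least 60% and every replicate at or above 60%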;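 further: 0% = median plate neutral-control signal and 100% = twice that signal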
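System: CHO ldlA[mSR-BI] cells / Medium: HEPES-buffered (25 mM, pH 7.4) F12 plus 0.5% BSA / Probe or stimulus: labelled HDL, 10 µg/mL / Doses: single compound concentration, delivered by pin transfer / Schedule: 3 h, 37 °C / Measured by: DiI fluorescence, bottom read / Measure: cell-associated DiI fluorescence as measure of HDL uptake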
dFosB act-2 – activators of mouse delta FosB DNA binding, confirmation, biochemical, fluorescence polarization, TAMRA-CDK5 oligo, cherry-picked samples. shares compounds with dFosB act-1. purified delta FosB; normalised: neutral wells 0, positive control 100. activation, % at 24.9 µM. 2,400 tested, under 10 active. AID 588690, 2011;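 active means highest replicate activation at or above 34% and every replicate reaching that threshold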;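 further: higher polarization means more probe DNA bound by delta FosB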
* = called active by the depositor; ? = inconclusive; . = not tested or not shown.

SMILES	dFosB act-1	PvdQ inh	S100A4 MyoIIA	SR-BI DiI inh	RAD54 branch	SR-BI uptake up	dFosB act-2
CCC(=O)N1CC2(C1)CN(C(=O)Nc1ccccc1F)[C@H](CO)c1c2c2ccc(OC)cc2n1C	.	.	11.8	.	.	.	.
O=C(Nc1cc(Br)ccc1O)c1cc(-c2cccs2)on1	49.0*	-12.7	7.1	.	8.4	.	-4.2
COC(=O)c1ccc(NC(=O)c2sc3nc(-c4ccccc4)cn3c2C)cc1	25.6*	-10.7	.	39.6	-4.7	-39.6	1.2
O=C(Nc1ccc([N+](=O)[O-])cc1)Nc1nc(-c2ccc(Cl)s2)cs1	28.7*	14.0	1.8	84.0*	.	-84.0	7.4
Cc1cccc(-c2cc(C(=O)Nc3cccnc3)c3ccccc3n2)c1	-30.1	-2.3	1.1	68.8	-3.7	-68.8	.
CCCCCc1cc(=O)oc2c(C(CCN3CCCC(C)C3)c3ccc(N(C)C)cc3)c(OC)cc(OC)c12 (stereo unspecified)	1.7	-13.8	.	-1.4	-9.6	1.4	.
O=C(O)c1ccc(COc2ccccc2/C=C2/NC(=O)N(c3cccc(Cl)c3)C2=O)cc1	28.4*	1.1	-0.3	-3.0	.	3.0	3.9
CCc1nn(CC(=O)NCCCc2ccccc2)c(=O)c2cc3cc(F)ccc3n12	?	-9.4	.	36.3	12.3	-36.3	.
COc1cc2[nH]c(=O)n(Cc3ccc(C(=O)N4CCC(N5CCCCC5)CC4)cc3)c(=O)c2cc1OC	33.6*	-17.2	.	-7.4	40.4	7.4	0.1
CC(=O)Nc1ccc2nc(NC(=O)COc3cccc(C)c3)sc2c1	46.9*	-4.1	6.1	12.5	-0.8	-12.5	6.9
Cc1cccc(NC(=O)CSc2nc3ccccc3c3nc(CCc4c(C)n[nH]c4C)nn23)c1	44.1*	-14.0	.	29.5	.	-29.5	-9.1
O=C(C[C@@H]1C=C[C@@H](NC(=O)Nc2cc(F)ccc2F)[C@H](CO)O1)Nc1ccc(-c2ccccc2)cc1	.	.	0.0	.	-6.1	.	.
Cn1c(COc2ccccc2O)[n+](C)c2ccccc21	5.0	20.7	0.3	-11.4	3.2	11.4	.
COc1ccc(NC(=O)c2cc(-c3ccc4c(c3)OCO4)on2)cc1OC	32.9*	1.8	-1.6	.	6.4	.	2.0
O=C(Nc1ccccc1)c1nc[nH]c1C(=O)NCCNC(=O)c1[nH]cnc1C(=O)Nc1ccccc1	36.7*	-16.6	2.0	-9.1	-3.1	14.6	4.8
COc1cc(-c2ccc3oc(-c4ccsc4)cc(=O)c3c2)cc(OC)c1OC	44.3*	-7.3	-1.0	73.4*	4.0	-73.4	-11.6
C[C@H]1CN([C@@H](C)CO)C(=O)c2cc(NS(=O)(=O)c3cn(C)cn3)ccc2O[C@H]1CN(C)C(=O)NC1CCCCC1	.	.	5.7	.	8.2	.	.
COCC(=O)N[C@H]1CC[C@H](CC(=O)NCc2ccccc2OC)O[C@@H]1CO	.	.	1.3	.	2.5	.	.
CC(=O)Nc1nc(C)c(C(C)=O)s1	-5.9	-9.7	.	33.8	-8.8	-33.8	.
COc1cc(/C=N/NC(=O)c2cccnc2)ccc1OCC(=O)Nc1ccccc1Cl	116.5*	-0.8	3.2	2.8	-8.5	-2.8	-0.4
Cc1cc(NC(=O)CN2CCc3ccccc3C2)nc2c1c(=O)oc1ccccc12	30.7*	1.0	-9.3	40.7	-0.5	-40.7	0.5
NC(=O)CC(NC(=O)Cc1ccc(Br)cc1)c1ccc(NCc2ccc(F)c(F)c2)c([N+](=O)[O-])c1 (stereo unspecified)	52.0*	-4.6	.	-11.6	-4.6	11.6	-3.5
COc1cc(-c2cc(=O)c3ccc(O)cc3o2)cc(OC)c1OC	.	.	4.9	.	-1.1	.	.
COc1ccc(S(=O)(=O)Nc2cccc(-c3ccc4nncn4n3)c2)cc1	21.2*	-14.6	-3.8	-9.5	-0.1	9.5	3.3
O=C(c1ccc(S(=O)(=O)N2CCCC2)cc1)N1CCN(Cc2ccc3c(c2)OCO3)CC1	-6.2	-6.1	.	38.8	-15.6	-38.8	.
SMILES	dFosB act-1	PvdQ inh	S100A4 MyoIIA	SR-BI DiI inh	RAD54 branch	SR-BI uptake up	dFosB act-2
O=C(Cn1c(=O)oc2ccccc21)Nc1ccc(S(=O)(=O)N2CCCCC2)cc1	59.8*	-6.8	.	20.8	7.4	-20.8	4.6
Cc1nc2cc(C(=O)OCC(=O)NC34CC5CC(CC(C5)C3)C4)ccc2n1-c1ccccc1	65.4*	-9.4	.	1.3	1.0	-1.3	-0.7
c1cc2c3c(cccc3c1)C(N1CCOCC1)=N2	14.6	-12.8	4.7	-8.9	25.3	8.9	.
C[C@H](CO)N1C[C@H](C)[C@@H](CN(C)C(=O)Nc2ccc(F)cc2)OCCCC[C@H](C)Oc2ccc(NS(=O)(=O)c3ccccc3)cc2C1=O	.	.	-5.8	.	2.5	.	.
O=C(Nc1ccc(F)cc1)C1CCN(c2ncnc3c2nc2n3CCCCC2)CC1	47.9*	-6.1	-1.0	32.4	-5.2	-32.4	2.6
CC(=O)Nc1ccc(S(=O)(=O)NCC(=O)OCC(=O)NCCc2ccccc2)cc1	.	.	7.4	.	-0.3	.	.
COC(=O)c1ccccc1NC(=O)CSc1nnnn1-c1ccc(C)cc1C	30.9*	-9.5	.	.	8.0	.	0.6
COc1cc(/C=C2\SC(=S)N(NS(=O)(=O)c3ccc(C)cc3)C2=O)ccc1O	13.7	9.1	-17.6	.	.	.	.
COc1ccc(-c2oc3ccc(N4CCOCC4)cc3c2/C=C/c2ccc(OC)c(OC)c2)cc1	-0.3	-4.6	-7.4	12.9	2.4	-12.9	.
O=C(Nc1nccs1)c1cc(-c2ccccn2)nc2c(Cl)cccc12	38.8*	-6.5	2.9	-2.0	2.1	2.0	4.1
COc1ccc(C(=O)Nc2ccc3c(c2)OCCO3)cc1[N+](=O)[O-]	-7.0	-7.6	-1.5	58.1	.	-58.1	.
Cc1sc2nc(CN3CCCC3)nc(N3CCN(S(=O)(=O)c4cccc(F)c4)CC3)c2c1C	43.6*	-15.8	-6.2	-7.5	-6.0	7.5	5.3

Screening data from PubChem.
